Experimental data pooled from the literature.
Lines come from different studies, so protocols differ.
Target: Acetylcholinesterase (ACHE, Homo sapiens, UniProt P22303)
Observed: enzyme activity
Action: inhibitor

C#CCNc1nc(NCCCC2CCN(Cc3ccccc3)CC2)c(C#N)cc1C#N
IC50 (Ellman): 1 nM

COc1cc2c3cc1Oc1cc(ccc1O)C[C@@H]1c4c(cc(OC)c(O)c4Oc4ccc(cc4)C[C@@H]3N(C)CC2)CC[N+]1(C)C
IC50 (Ellman): 57600 nM

c1ccc2c(c1)[I+]c1ccccc1-2
IC50: 16100 nM

C=CCn1c2cc(OC(=O)CCCCN3CCN(Cc4ccc(C(F)(F)F)cc4)CC3)ccc2c2ccnc(C)c21
IC50 (Ellman): 122 nM

CC(=O)n1ccc(=O)[nH]c1=O
IC50 (Ellman): 136 nM

C=CCn1c2cc(OC(=O)CCCCN3CCN(Cc4ccccc4Cl)CC3)ccc2c2ccnc(C)c21
IC50 (Ellman): 116 nM

O=c1[nH]cc(CO)c(=O)[nH]1
IC50 (Ellman): 205 nM

C=CCn1c2cc(OC(=O)CCCCCCN3CCN(Cc4ccccc4)CC3)ccc2c2ccnc(C)c21
IC50 (Ellman): 286 nM

CN1CCN(CCCOc2ccc3occc(=O)c3c2)CC1
IC50 (Ellman; pH 7.4): 65100 nM

COc1ncccc1-c1cnn2ccc(N3CCN(C(=O)OC(C)C)CC3)nc12
IC50: > 60000 nM

CS(=O)(=O)n1cc(Br)c(=O)[nH]c1=O
IC50 (Ellman): 111 nM

CN1CCN(CCOc2ccc3occc(=O)c3c2)CC1
IC50 (Ellman; pH 7.4): 72900 nM

Cn1ccc(=O)n(C)c1=O
IC50 (Ellman): 388 nM

COc1cc(NS(C)(=O)=O)ccc1Nc1c2ccccc2nc2ccccc12
IC50: 22500 nM

C=CCn1c2cc(OC(=O)CCCCN3CCN(Cc4ccc(F)cc4)CC3)ccc2c2ccnc(C)c21
IC50 (Ellman): 89.4 nM

CCCCNc1ccc(C(=O)OCCN(CC)CC)cc1
IC50: 18700 nM

C=CCn1c2cc(OC(=O)CCCCN3CCN(Cc4ccccc4C(F)(F)F)CC3)ccc2c2ccnc(C)c21
IC50 (Ellman): 48.4 nM

CNC(=O)Oc1cccc2c1OC(C)(C)C2
IC50 (Ellman): 38 nM

C=CCn1c2cc(OC(=O)CCCCN3CCN(Cc4ccccc4C)CC3)ccc2c2ccnc(C)c21
IC50 (Ellman): 15.7 nM

CC[n+]1c(-c2ccccc2)c2cc(N)ccc2c2ccc(N)cc21
IC50 (Ellman): 22900 nM

C=CCn1c2cc(OC(=O)CCCCN3CCN(Cc4ccc(Cl)cc4)CC3)ccc2c2ccnc(C)c21
IC50 (Ellman): 280 nM

C#CCN(C)c1nc(NCCCCC2CCN(Cc3ccccc3)CC2)c(C#N)c(-c2ccccc2)c1C#N
IC50 (Ellman): 25 nM
